Reference: ChEMBL document CHEMBL4689842, “EUbOPEN Chemogenomics Library wave 1” (2021)

What was measured:
Type in all cases: toxicity, cell-based
Fibroblast [1] = assay: Incucyte cell viability with human fibroblast; conditions: 10 µM, compound concentration 10 uM; further: filed as whole numbers so only -1 and 0 and 1 occur
HEK-293T = assay: Incucyte cell viability with HEK293T; conditions: human, 10 µM, compound concentration 10 uM; further: filed as whole numbers so only -1 and 0 and 1 occur
U2OS = assay: Incucyte cell viability with U2OS; conditions: human, 10 µM, compound concentration 10 uM; further: filed as whole numbers so only -1 and 0 and 1 occur
Fibroblast [2] = assay: Multiplex assay against human fibroblast
How it was run: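 Imaging took place on a CQ1 microscope at 37°C and 5% CO2 once compound had been added to live cells stained at seeding with Hoechst33342, BioTracker Green Microtubule Cytoskeleton Dye, MitoTracker Red and Annexin V Alexa Fluor 680. CellPathfinder machine-learning gating classed cells as Hoechst high-intensity objects or normal cells, classed normal cells as having healthy, pyknosed or fragmented nuclei, and classed pyknosed cells as mitotic or apoptotic. Tubulin, mitochondrial-mass and membrane-permeability phenotypes are per cents of the healthy-nucleus cells.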

[3] = 0 h, replicate number 2, timepoint 0 hours
[4] = 6 h, replicate number 1, timepoint 6 hours
[5] = 12 h, replicate number 1, timepoint 12 hours
[6] = 18 h, replicate number 1, timepoint 18 hours
[7] = 24 h, replicate number 1, timepoint 24 hours
[8] = 0 h, replicate number 1, timepoint 0 hours
[9] = 12 h, 1 µM, compound concentration 1 uM, replicate 1
[10] = 12 h, 1 µM, compound concentration 1 uM, replicate 2
[11] = 12 h, 10 µM, compound concentration 10 uM, replicate 1
[12] = 12 h, 10 µM, compound concentration 10 uM, replicate 2
[13] = 24 h, 1 µM, compound concentration 1 uM, replicate 1
[14] = 24 h, 1 µM, compound concentration 1 uM, replicate 2
[15] = 24 h, 10 µM, compound concentration 10 uM, replicate 1
[16] = 24 h, 10 µM, compound concentration 10 uM, replicate 2

CCOC(=O)CCNc1cc(N2CCc3ccccc3CC2)nc(-c2ccccn2)n1
Growth Rate (Fibroblast [1]; [3]): 0
Growth Rate (Fibroblast [1]; [4]): 1
Growth Rate (Fibroblast [1]; [5]): 1
Growth Rate (Fibroblast [1]; [6]): 1
Growth Rate (Fibroblast [1]; [7]): 1
Growth Rate (HEK-293T; [8]): 1
Growth Rate (HEK-293T; [4]): 0
Growth Rate (HEK-293T; [5]): 0
Growth Rate (HEK-293T; [6]): 0
Growth Rate (HEK-293T; [7]): 0
Growth Rate (U2OS; [8]): 0
Growth Rate (U2OS; [3]): 1
Growth Rate (U2OS; [4]): 0
Growth Rate (U2OS; [5]): 0
Growth Rate (U2OS; [6]): 0
Growth Rate (U2OS; [7]): 0
Population Apoptotic (%) (Fibroblast [2]; [9]): 89%
Population Fragmented Nuclei (%) (Fibroblast [2]; [9]): 22%
Population Healthy Nuclei (%) (Fibroblast [2]; [9]): 60%
Population Hoechst High Intensity Objects (%) (Fibroblast [2]; [9]): 16%
Population Membrane Permeable-Phenotype (%) (Fibroblast [2]; [9]): 8%
Population Mitochondria Different-Phenotype (%) (Fibroblast [2]; [9]): 4%
Population Mitotic Cells (%) (Fibroblast [2]; [9]): 10%
Population Normal (%) (Fibroblast [2]; [9]): 83%
Population Pyknosed Nuclei (%) (Fibroblast [2]; [9]): 16%
Population Tubulin-Different-Phenotype (%) (Fibroblast [2]; [9]): 5%
Total Cell Count (Fibroblast [2]; [9]): 214
Population Apoptotic (%) (Fibroblast [2]; [10]): 100%
Population Fragmented Nuclei (%) (Fibroblast [2]; [10]): 47%
Population Healthy Nuclei (%) (Fibroblast [2]; [10]): 42%
Population Hoechst High Intensity Objects (%) (Fibroblast [2]; [10]): 33%
Population Membrane Permeable-Phenotype (%) (Fibroblast [2]; [10]): 0%
Population Mitochondria Different-Phenotype (%) (Fibroblast [2]; [10]): 11%
Population Mitotic Cells (%) (Fibroblast [2]; [10]): 0%
Population Normal (%) (Fibroblast [2]; [10]): 66%
Population Pyknosed Nuclei (%) (Fibroblast [2]; [10]): 9%
Population Tubulin-Different-Phenotype (%) (Fibroblast [2]; [10]): 11%
Total Cell Count (Fibroblast [2]; [10]): 63
Population Apoptotic (%) (Fibroblast [2]; [11]): 68%
Population Fragmented Nuclei (%) (Fibroblast [2]; [11]): 29%
Population Healthy Nuclei (%) (Fibroblast [2]; [11]): 50%
Population Hoechst High Intensity Objects (%) (Fibroblast [2]; [11]): 17%
Population Membrane Permeable-Phenotype (%) (Fibroblast [2]; [11]): 10%
Population Mitotic Cells (%) (Fibroblast [2]; [11]): 31%
Population Normal (%) (Fibroblast [2]; [11]): 82%
Population Pyknosed Nuclei (%) (Fibroblast [2]; [11]): 20%
Population Tubulin-Different-Phenotype (%) (Fibroblast [2]; [11]): 13%
Total Cell Count (Fibroblast [2]; [11]): 175
Population Apoptotic (%) (Fibroblast [2]; [12]): 66%
Population Fragmented Nuclei (%) (Fibroblast [2]; [12]): 57%
Population Healthy Nuclei (%) (Fibroblast [2]; [12]): 35%
Population Hoechst High Intensity Objects (%) (Fibroblast [2]; [12]): 40%
Population Membrane Permeable-Phenotype (%) (Fibroblast [2]; [12]): 33%
Population Mitochondria Different-Phenotype (%) (Fibroblast [2]; [12]): 6%
Population Mitotic Cells (%) (Fibroblast [2]; [12]): 33%
Population Normal (%) (Fibroblast [2]; [12]): 60%
Population Pyknosed Nuclei (%) (Fibroblast [2]; [12]): 7%
Population Tubulin-Different-Phenotype (%) (Fibroblast [2]; [12]): 73%
Total Cell Count (Fibroblast [2]; [12]): 70
Population Apoptotic (%) (Fibroblast [2]; [13]): 76%
Population Fragmented Nuclei (%) (Fibroblast [2]; [13]): 23%
Population Healthy Nuclei (%) (Fibroblast [2]; [13]): 63%
Population Hoechst High Intensity Objects (%) (Fibroblast [2]; [13]): 12%
Population Membrane Permeable-Phenotype (%) (Fibroblast [2]; [13]): 11%
Population Mitochondria Different-Phenotype (%) (Fibroblast [2]; [13]): 1%
Population Mitotic Cells (%) (Fibroblast [2]; [13]): 23%
Population Normal (%) (Fibroblast [2]; [13]): 87%
Population Pyknosed Nuclei (%) (Fibroblast [2]; [13]): 13%
Population Tubulin-Different-Phenotype (%) (Fibroblast [2]; [13]): 1%
Total Cell Count (Fibroblast [2]; [13]): 225
Population Apoptotic (%) (Fibroblast [2]; [14]): 100%
Population Fragmented Nuclei (%) (Fibroblast [2]; [14]): 60%
Population Healthy Nuclei (%) (Fibroblast [2]; [14]): 34%
Population Hoechst High Intensity Objects (%) (Fibroblast [2]; [14]): 26%
Population Membrane Permeable-Phenotype (%) (Fibroblast [2]; [14]): 0%
Population Mitochondria Different-Phenotype (%) (Fibroblast [2]; [14]): 14%
Population Mitotic Cells (%) (Fibroblast [2]; [14]): 0%
Population Normal (%) (Fibroblast [2]; [14]): 73%
Population Pyknosed Nuclei (%) (Fibroblast [2]; [14]): 4%
Population Tubulin-Different-Phenotype (%) (Fibroblast [2]; [14]): 14%
Total Cell Count (Fibroblast [2]; [14]): 56
Population Apoptotic (%) (Fibroblast [2]; [15]): 82%
Population Fragmented Nuclei (%) (Fibroblast [2]; [15]): 34%
Population Healthy Nuclei (%) (Fibroblast [2]; [15]): 50%
Population Hoechst High Intensity Objects (%) (Fibroblast [2]; [15]): 15%
Population Membrane Permeable-Phenotype (%) (Fibroblast [2]; [15]): 6%
Population Mitochondria Different-Phenotype (%) (Fibroblast [2]; [15]): 6%
Population Mitotic Cells (%) (Fibroblast [2]; [15]): 17%
Population Normal (%) (Fibroblast [2]; [15]): 84%
Population Pyknosed Nuclei (%) (Fibroblast [2]; [15]): 15%
Population Tubulin-Different-Phenotype (%) (Fibroblast [2]; [15]): 7%
Total Cell Count (Fibroblast [2]; [15]): 180
Population Apoptotic (%) (Fibroblast [2]; [16]): 100%
Population Fragmented Nuclei (%) (Fibroblast [2]; [16]): 53%
Population Healthy Nuclei (%) (Fibroblast [2]; [16]): 41%
Population Hoechst High Intensity Objects (%) (Fibroblast [2]; [16]): 33%
Population Membrane Permeable-Phenotype (%) (Fibroblast [2]; [16]): 11%
Population Mitochondria Different-Phenotype (%) (Fibroblast [2]; [16]): 11%
Population Mitotic Cells (%) (Fibroblast [2]; [16]): 0%
Population Normal (%) (Fibroblast [2]; [16]): 66%
Population Pyknosed Nuclei (%) (Fibroblast [2]; [16]): 4%
Population Tubulin-Different-Phenotype (%) (Fibroblast [2]; [16]): 41%
Total Cell Count (Fibroblast [2]; [16]): 62
